Assays:
[1] = Growth inhibition effect against NSCL A-549 cells; format: functional, Homo sapiens
Procedure, shortened: (§1)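 SRB colorimetric growth assay. Cells seeded at 5 × 10^3 per well in RPMI, attached 18 h in drug-free medium, then sample added (dissolved in DMSO/H₂O 3:7) for 48-72 h. Fixed with cold 50% TCA, 60 min, 4 °C; stained with 0.4% SRB in 1% acetic acid, 10 min RT; bound dye solubilized in Tris, OD 490 nm. GI50 from 100 × [(T − T0)/(C − T0)] = 50.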

[2] = Growth inhibition effect against pancreas PANC-1 cells; format: functional, Homo sapiens; procedure, shortened: as §1
[3] = test system: K562; test: Growth inhibition effect against leukemia […] cells; format: functional, Homo sapiens; procedure, shortened: as §1
[4] = Growth inhibition effect against colon LOVO-DOX cells; format: functional, Homo sapiens; procedure, shortened: as §1
[5] = Growth inhibition effect against ovarian tumor IGROV-ET cells; format: functional, Homo sapiens; procedure, shortened: as §1
[6] = Growth inhibition effect against ovarian tumor SK-BR-3 cells; format: functional, Homo sapiens; procedure, shortened: as §1
[7] = Growth inhibition effect against […] HT-29 cells; format: functional, Homo sapiens; procedure, shortened: as §1
[8] = Growth inhibition effect against melanoma MEL-28 cells; format: functional, Homo sapiens; procedure, shortened: as §1
[9] = Growth inhibition effect against prostate tumor DU-145 cells; format: functional, Homo sapiens; procedure, shortened: as §1
[10] = Growth inhibition effect against prostate tumor IGROV cells; format: functional, Homo sapiens; procedure, shortened: as §1
[11] = Growth inhibition effect against prostate tumor LN-caP cells; format: functional, Homo sapiens; procedure, shortened: as §1
[12] = Growth inhibition effect against prostate tumor SKOV-3 cells; format: functional, Homo sapiens, SK-OV-3; procedure, shortened: as §1
[13] = Growth inhibition effect against colon LOVO cells; format: functional, Homo sapiens; procedure, shortened: as §1

Compound	GI50 ([1]; Homo sapiens, A549)	GI50 ([2]; Homo sapiens, PANC-1)	GI50 ([3]; Homo sapiens, K562)	GI50 ([4]; Homo sapiens, LOVO-DOX)	GI50 ([5]; Homo sapiens, IGROV-ET)	GI50 ([6]; Homo sapiens, SK-BR-3)	GI50 ([7]; Homo sapiens, HT-29)	GI50 ([8]; Homo sapiens, SK-MEL-28)	GI50 ([10]; Homo sapiens, IGROV)	GI50 ([11]; Homo sapiens, LNCaP)	GI50 [9]	GI50 [12]	GI50 [13]	other results
CC[C@H](C)[C@@H]1NC(=O)[C@H](C)NC(=O)[C@H](CC(C)C)N2C[C@@H](O)[C@@H](O)[C@H](NC(=O)[C@H](CC(N)=O)NC(=O)[C@H](Cc3ccccc3)NC(=O)[C@@H]3CCCN3C1=O)C2=O	5.2 µM	5.1 µM	3.59 µM	8.84 µM	4.97 µM	3.86 µM	9.31 µM	6.69 µM	3.33 µM	3.49 µM	–	–	–	GI50 ([9]; Homo sapiens, DU-145): 10.6 µM; GI50 ([12]; Homo sapiens, SK-OV-3): 4.99 µM; GI50 ([13]; Homo sapiens, LoVo): 8.83 µM
CC[C@H](C)[C@@H]1NC(=O)[C@H](C)NC(=O)[C@H](CC(C)C)NC(=O)[C@H](CO)NC(=O)[C@H](CC(N)=O)NC(=O)[C@H](Cc2ccccc2)NC(=O)[C@@H]2CCCN2C1=O (stereo in doubt; 2) [STYLOSTATIN 1]	–	–	–	–	–	–	–	–	–	–	8.44 µM	3.77 µM	11.5 µM	GI50 [1]: 4.28 µM; GI50 [2]: 4.97 µM; GI50 [3]: 3.42 µM; GI50 [4]: 8.52 µM; GI50 [5]: 4.29 µM; GI50 [6]: 4.16 µM; GI50 [7]: 7.13 µM; GI50 [8]: 4.64 µM; GI50 [10]: 3.35 µM; GI50 [11]: 2.44 µM
CC[C@H](C)[C@@H]1NC(=O)[C@H](C)NC(=O)[C@H](CC(C)C)NC(=O)[C@H](CO)NC(=O)[C@H](CC(N)=O)NC(=O)[C@H](Cc2ccccc2)NC(=O)[C@@H]2CCCN2C1=O (stereo in doubt) [STYLOSTATIN 1]	3.46 µM	5.03 µM	1.94 µM	6.77 µM	3.3 µM	4.39 µM	6.85 µM	3.06 µM	2.58 µM	2.6 µM	3.55 µM	304 µM	4.55 µM	–
